Laboratory results reported in ChEMBL document CHEMBL1145446, “Phosphonated carbocyclic 2'-oxa-3'-azanucleosides as new antiretroviral agents” (J Med Chem, 2007).
≈ marks a conversion by molar mass, not a printed value. Calls of active or inactive are those of the source. The rule behind the calls is not given here.

Tests used:
[1] = test system: Human T-cell leukemia virus type I; assay: Antiviral activity against HTLV1 in human PBMC at 5 uM; assay type: functional, organism-based
Summary of the method: (§1)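 Fresh human PBMC cultures were given compound at 100, 25, 5 or 1 µM immediately before exposure to HTLV-1. Infection was read out as Tax/Rex viral mRNA expression by liquid hybridization assay 3 weeks after virus exposure.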

[2] = test system: PBMC; assay: Cytotoxicity against PBMC after 1 week by trypan blue exclusion test; assay type: cell-based; conditions: human, 168 h
Summary of the method: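 Freshly separated PBMCs were cultured short-term with compound and interleukin 2, without other stimuli. Cell growth and death were assessed on day 7, and cytotoxicity was expressed as CC20.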

[3] = test system: Human T-cell leukemia virus type I; assay: Antiviral activity against HTLV1 in human PBMC at 1 uM; assay type: functional, organism-based; summary of the method: as §1
[4] = test system: Human T-cell leukemia virus type I; assay: Antiviral activity against HTLV1 in human PBMC at 100 uM; assay type: functional, organism-based; summary of the method: as §1
[5] = test system: Human T-cell leukemia virus type I; assay: Antiviral activity against HTLV1 in human PBMC at 25 uM; assay type: functional, organism-based; summary of the method: as §1
[6] = test system: Human T-cell leukemia virus type I; assay: Antiviral activity against HTLV1 in human PBMC; assay type: functional; summary of the method: as §1
[7] = test system: Human T-cell leukemia virus type I; assay: Inhibition of HTLV1 reverse transcriptase
Summary of the method: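 Cell-free assay of HTLV-1 reverse transcriptase, with compounds activated by incubation with human PBMC crude extract. Reverse transcription was read out by RT-PCR using a 20-cycle amplification program.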

Row | Compound | Activity [1] | CC20 [2] [µM] | GI25 [2] [µM] | Activity [3] | Activity [4] | Activity [5] | MPC [6] [µM] | MIC [7] [nM]
1 | CCOP(=O)(CC1CC(n2cc(C)c(=O)[nH]c2=O)ON1C)OCC (stereo not given) | Active | > 2048 | 817 | Active | Active | Active | 1 | –
2 | CCOP(=O)(CC1CC(n2cc(F)c(=O)[nH]c2=O)ON1C)OCC (stereo not given) | Active | > 2048 | 119 | Active | Active | Active | 1 | –
3 | CCOP(=O)(CC1CC(n2cnc3c(N)ncnc32)ON1C)OCC (racemic) | – | > 2048 | 121 | – | – | – | >100 | > 10000
4 | CCOP(=O)(CC1CC(n2cc(Br)c(=O)[nH]c2=O)ON1C)OCC (racemic) | – | > 2048 | 215 | – | – | – | >100 | 8 (≈ 3.41 ng/mL)
5 | Cc1cn([C@H]2C[C@H](N=[N+]=[N-])[C@@H](CO)O2)c(=O)[nH]c1=O [ZIDOVUDINE] | Active | 1153 | 15 | Active | Active | Active | 1 | 4 (≈ 1.07 ng/mL)
